Consider 22 compounds from ChEMBL document CHEMBL1128287, “Ketanserin analogues: the effect of structural modification on 5-HT2 serotonin receptor binding” (J Med Chem, 1995).

pKi: −log10 of the molar value. Some results are limits rather than exact numbers.

One may read the pKi as the Ki on a negative log10 scale, so that one unit is a factor of ten. The low end stands for a high Ki, the high end for a low Ki.

Test [1] has as its target 5-hydroxytryptamine receptor 2A (Rattus norvegicus, UniProt P14842). Kind of test: Binding affinity against 5-hydroxytryptamine 2A receptor. The procedure, abridged:
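Brain tissue homogenized in Tris-HCl 50 mM, MgCl2 10 mM, pH 7.4, then washed, incubated 15 min at 37 °C, and resuspended with 0.1% ascorbate and 10⁻⁵ M pargyline. Triplicate tubes held 5 mg wet tissue and 0.4 nM [³H]-ketanserin, with 1.0 μM cinanserin defining nonspecific binding. Incubated 15 min at 37 °C, then filtered. Ki = IC50/(1 + D*/KD*).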

Test [2] deals with T1, 5-hydroxytryptamine receptor 2C (Rattus norvegicus, UniProt P08909).
T1 sequence (P08909 whole entry): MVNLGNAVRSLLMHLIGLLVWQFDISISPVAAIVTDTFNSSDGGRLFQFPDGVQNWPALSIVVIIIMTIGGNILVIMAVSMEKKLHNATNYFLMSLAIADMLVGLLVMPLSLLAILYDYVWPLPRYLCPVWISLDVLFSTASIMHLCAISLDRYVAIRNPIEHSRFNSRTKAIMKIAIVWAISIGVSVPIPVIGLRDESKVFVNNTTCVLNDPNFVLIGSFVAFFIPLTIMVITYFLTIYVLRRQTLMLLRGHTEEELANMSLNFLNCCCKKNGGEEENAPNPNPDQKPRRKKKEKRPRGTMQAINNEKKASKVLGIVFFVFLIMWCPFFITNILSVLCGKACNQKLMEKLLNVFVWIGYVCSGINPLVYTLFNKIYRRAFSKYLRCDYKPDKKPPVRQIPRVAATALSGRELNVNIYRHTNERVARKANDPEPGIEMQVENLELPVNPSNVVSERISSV
Kind of test: Binding affinity against 5-hydroxytryptamine 2C receptor. In short, it runs like this: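 Washed brain membranes in Tris-HCl/MgCl2 pH 7.4 with ascorbate and pargyline. Triplicate tubes held 10 mg wet tissue, 1 nM [³H]-mesulergine, and 100 nM spiperone in every tube to block 5-HT2A sites. Nonspecific binding was defined with 1.0 μM mianserin. Incubated 15 min at 37 °C, then filtered and counted. Ki came from IC50 corrected for radioligand concentration and KD.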

For test [3], the target named is Serotonin receptor 2a and 2c (5HT2A and 5HT2C) (Rattus norvegicus) (UniProt P08909+P14842). In words: Selectivity as the ratio of Ki value towards 5-hydroxytryptamine 2C receptor to that of 5-hydroxytryptamine 2A receptor. The format is protein assay.
Chain of Serotonin receptor 2a and 2c (5HT2A and 5HT2C) (Rattus norvegicus) (P14842 whole entry, looked up, one chain of several): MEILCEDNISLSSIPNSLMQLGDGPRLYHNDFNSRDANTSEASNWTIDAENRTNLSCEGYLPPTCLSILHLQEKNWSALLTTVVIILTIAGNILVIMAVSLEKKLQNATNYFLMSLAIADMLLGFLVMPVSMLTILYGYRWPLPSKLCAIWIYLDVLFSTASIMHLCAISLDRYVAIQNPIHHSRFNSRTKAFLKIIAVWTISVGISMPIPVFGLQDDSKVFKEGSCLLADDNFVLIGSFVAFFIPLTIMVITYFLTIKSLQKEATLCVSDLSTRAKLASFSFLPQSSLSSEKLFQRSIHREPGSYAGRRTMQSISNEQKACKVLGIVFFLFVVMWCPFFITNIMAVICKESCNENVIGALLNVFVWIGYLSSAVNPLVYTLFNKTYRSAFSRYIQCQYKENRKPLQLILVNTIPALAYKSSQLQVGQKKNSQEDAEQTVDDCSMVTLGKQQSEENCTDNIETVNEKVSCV

Chain of 5-hydroxytryptamine receptor 2A (P14842 whole entry): as the sequence (P14842 whole entry, looked up, one chain of several) above

As to `O=c1[nH]c2ccccc2c(=O)n1CCN1CCN(C(c2ccccc2)c2ccccc2)CC1`, the negative-log Ki (pKi) is 7.19 in test [1] and 6.20 in test [2]. Besides, the Selectivity in test [3] came to 10.
`C(=C(\c1ccccc1)C1CCN(CCc2ccccc2)CC1)/c1ccccc1` showed a pKi in test [1] of 7.72.
For `c1ccc(CCCCN2CCN(Cc3ccccc3)CC2)cc1`, the negative-log Ki (pKi) is 6.62 in test [1] and under 5.00 in test [2]. Moreover, the Selectivity in test [3] was over 40.
The matching figures for `c1ccc(CCCCN2CCC(Cc3ccccc3)CC2)cc1`: 6.92, 5.39 and 34.
The matching figures for `Fc1ccc(CC2CCN(CCc3ccccc3)CC2)cc1`: 7.74, 5.70 and 110.
For the compound `c1ccc(CCCCN2CCC(=C(c3ccccc3)c3ccccc3)CC2)cc1`, the results for the pKi in test [1] and in test [2] were 7.70 and 6.66, respectively. Besides, in test [3], the Selectivity is 11.
The matching figures for `CN1CCC(C(=O)c2ccccc2)CC1`: 6.22, under 5.00 and over 16.
Turning to `CN1CCN(C(=O)c2ccccc2)CC1`, the pKi in test [1] and in test [2] was under 5.00 in each case.
Turning to `O=c1[nH]c2ccccc2c(=O)n1CCN1CCC(C(c2ccccc2)c2ccccc2)CC1`, the results for the pKi in test [1] and in test [2] were 7.74 and 7.28, respectively. Further, the Selectivity in test [3] amounted to 3.
The corresponding values for `O=C(c1ccccc1)C1CCN(CCCCc2ccccc2)CC1` are 8.00, 5.62 and 240.
The matching figures for `Fc1ccc(CC2CCN(CCCCc3ccccc3)CC2)cc1`: 7.40, 5.56 and 70.
Turning to `O=C(c1ccccc1)N1CCN(CCCCc2ccccc2)CC1`, the values for the pKi in test [1] and in test [2] were 6.74 and 5.07, respectively. In addition, in test [3], the Selectivity amounted to 47.
Turning to `OC(c1ccccc1)C1CCN(CCc2ccccc2)CC1` (stereo unspecified) [GLEMANSERIN], the pKi in test [1] was 8.60; in test [2], 6.08. Besides, in test [3], the Selectivity was found to be 330.
The corresponding values for `c1ccc(CCN2CCC(Cc3ccccc3)CC2)cc1` are 7.66, 5.75 and 80.
The matching figures for `c1ccc(CCN2CCC(=C(c3ccccc3)c3ccccc3)CC2)cc1`: 8.16, 7.54 and 4.
For `O=C(c1ccc(F)cc1)C1CCN(CCc2ccccc2)CC1`, in test [1], the negative-log Ki (pKi) is 8.07. In test [3], the Selectivity was found to be 17.
As for `OC(c1ccc(F)cc1)C1CCN(CCCCc2ccccc2)CC1` (stereo unspecified), the pKi was 6.90 in test [1] and 5.18 in test [2]. Besides, the Selectivity in test [3] is 52.
The matching figures for `OC(c1ccccc1)C1CCN(CCCCc2ccccc2)CC1` (stereo unspecified): 6.58, under 5.00 and over 35.
For `O=C(c1ccccc1)C1CCN(CCc2ccccc2)CC1`, the pKi is 8.02 in test [1] and 6.10 in test [2]. Also, in test [3], the Selectivity came out at 83.
Turning to `O=C(c1ccc(F)cc1)C1CCN(CCCCc2ccccc2)CC1`, the pKi in test [1] is 8.28. For the same compound, the Selectivity in test [3] was 120.
`C(/Cc1ccccc1)=C(\c1ccccc1)C1CCN(CCCCc2ccccc2)CC1`: the pKi is 7.00 in test [1] and 5.86 in test [2]. Also, the Selectivity in test [3] came out at 14.
In the case of `OC(c1ccc(F)cc1)C1CCN(CCc2ccccc2)CC1` (stereo unspecified), the negative logarithm of the Ki (pKi) in test [1] was 8.52; in test [2], 5.82. The Selectivity in test [3] is 460.
